Most compounds without a hit are left out; they make up all but 0.9% or so of the library.
ABCB1 inh – blocks JC-1 efflux by human ABCB1 transporter; inhibition, % at 6.6 µM; CCRF-Adr cells, flow cytometry; 190,000 compounds, 0.067% hits; P08183; AID 1326; in the data active = inhibition above about 40%;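 also: higher value means more JC-1 retained so stronger ABCB1 efflux block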
RGS7-Gao – modulates binding of RGS7 to human Galphao | P09471 | Multiplexed bead flow cytometry; actives lie on both sides | binding response (% of control), % at 10 µM | 220,000 compounds, 0.35% hits | AID 1439; in the data active = binding response below about 49% or above about 150%; inconclusive = no clear call, values can overlap the other calls; inactive = in between;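 also: fluorescent Galphao held in activated GDP-AlF4 state binding bead-coupled RGS7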
RGS16-Gao – modulates binding between human RGS16 and Galphao. O15492+P09471. bead-based flow cytometry RGS16-Galphao binding, fluorescence; actives lie on both sides. binding response (% of control), % at 10 µM. 220,000 compounds, 0.38% hits;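 also: Galphao activated by GDP with aluminum fluoride before binding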
ABCG2 inh – blocks JC-1 efflux by human ABCG2 transporter; IgMXP3 cells, flow cytometry; inhibition, % at 6.6 µM; 190,000 compounds, 0.1% hits; AID 1325;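 active = inhibition above 80%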
Target sequence (Q9UNQ0 whole entry, looked up): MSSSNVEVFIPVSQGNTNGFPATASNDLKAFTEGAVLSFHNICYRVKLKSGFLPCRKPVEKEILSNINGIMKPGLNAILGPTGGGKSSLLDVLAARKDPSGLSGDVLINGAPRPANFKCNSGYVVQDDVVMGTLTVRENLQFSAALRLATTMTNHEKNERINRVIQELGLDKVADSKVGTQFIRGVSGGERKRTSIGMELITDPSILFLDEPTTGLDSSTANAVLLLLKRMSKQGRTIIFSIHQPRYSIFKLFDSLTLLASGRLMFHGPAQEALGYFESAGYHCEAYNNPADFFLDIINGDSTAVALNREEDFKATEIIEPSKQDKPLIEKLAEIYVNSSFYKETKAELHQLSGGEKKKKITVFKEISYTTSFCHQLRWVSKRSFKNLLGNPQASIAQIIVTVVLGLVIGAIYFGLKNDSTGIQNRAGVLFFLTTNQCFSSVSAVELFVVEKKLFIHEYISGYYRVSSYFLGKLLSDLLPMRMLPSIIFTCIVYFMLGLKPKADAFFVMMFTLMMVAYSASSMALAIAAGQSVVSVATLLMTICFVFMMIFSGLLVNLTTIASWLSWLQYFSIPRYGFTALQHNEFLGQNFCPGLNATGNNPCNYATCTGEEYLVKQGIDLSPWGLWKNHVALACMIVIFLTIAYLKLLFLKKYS
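System: two drug-resistant human cell lines, ABCG2 and ABCB1; controls: nicardipine high and DMSO low controls; times: 10 min exposure at 25 °C with rotation, no wash; detection: flow cytometry of retained JC-1 fluorescence; read-out basis: percent efflux inhibition, scaled nicardipine 100% to DMSO 0%; doses: one concentration, 6.6 µM final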
RGS8-Gao reg – modulates binding of RGS8 to human Galphao. 220,000 compounds, 0.34% hits. response (percent of control binding), % at 10 µM. multiplexed bead flow cytometry; actives lie on both sides. AID 1423; in the data active = response below about 60% or above about 140%; inactive = in between;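 also: Galphao activated as the GDP aluminium fluoride complex binding bead-coupled RGS8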
RGS4-Gao reg – human RGS4-Galphao interaction regulation | P09471 | Multiplexed bead flow cytometry, RGS4-Galphao binding; actives lie on both sides | binding response (% of control), % at 10 µM | 220,000 compounds, 0.33% hits; in the data active = binding response below about 49% or above about 150%; inactive = in between;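 also: fluorescent Galphao activated with aluminum fluoride binding bead-coupled RGS4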
RGS4-Gao HTS – regulators of human RGS4-Galphao interaction. 1,600 compounds, 99% hits. RGS4–Galpha-o binding response, % at 10 µM. multiplexed bead flow cytometry, RGS–Galpha-o binding. shares compounds with RGS16-Gao;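 also: fluorescently labeled Galpha-o bound to GDP with aluminium fluoride binding biotinylated RGS beads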
Avidin counter – interferes with biotinylated probe binding to avidin beads; shares compounds with RGS16-Gao; streptavidin beads, fluorescein-biotin binding, flow cytometry; inhibition, % at 10 µM; 1,700 tested, under 10 active; AID 1783;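 active = inhibition above 50%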;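 also: median green fluorescence of gated singlet beads compared with DMSO control wells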
RGS8-Gao single – confirmation of regulators of human RGS8-Galphao interaction | AID 1836 | binding response (% of control), % at 10 µM | bead-based flow cytometry RGS8-Galphao binding, fluorescence; actives lie on both sides | 1,700 compounds, 3% hits | shares compounds with RGS16-Gao; in the data active = binding response below about 72% or above about 130%; inactive = in between;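 also: Galphao activated as GDP AlF4 complex before binding bead RGS8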
RGS7-Gao single – RGS7-Galphao interaction regulation, single point confirmation; bead-based flow cytometry RGS7-Galphao binding; actives lie on both sides; shares compounds with RGS16-Gao; 1,700 compounds, 7.8% hits; response (percent of control binding), % at 10 µM; in the data active = response below about 75% or above about 130%; inactive = in between;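 also: fluorescent Galphao activated with GDP and aluminum fluoride binding bead-coupled RGS7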
RGS16-Gao single – RGS16-Galphao interaction regulation, single point confirmation; shares compounds with RGS16-Gao; bead-based flow cytometry, RGS16-Galphao binding; actives lie on both sides; response (% of control binding), % at 10 µM; 1,700 compounds, 4% hits; AID 1838; in the data active = response below about 74% or above about 130%; inactive = in between;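 also: Galphao activated as the GDP aluminium fluoride complex binding bead-coupled RGS16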
RGS4-Gao confirm – RGS4-Galphao interaction regulation, single point confirmation. binding response (% of control), % at 10 µM. shares compounds with RGS16-Gao. RGS4-Galphao binding, multiplexed bead flow cytometry; actives lie on both sides. 1,700 compounds, 4% hits. AID 1840; in the data active = binding response below about 74% or above about 130%; inactive = in between
RGS19-Gao single – RGS19-Galphao interaction regulation, single point confirmation. shares compounds with RGS16-Gao. bead-based flow cytometry RGS19-Galphao binding; actives lie on both sides. response (percent of control binding), % at 10 µM. 1,700 compounds, 5% hits. AID 1841; in the data active = response below about 50% or above about 160%; inactive = in between
Of the large screens only hits and unclear results are named; the others gave an inactive call (follow-up assays come after a bar, where shown); [ ] = another dose, or the depositor's remark. Unless noted, no rule for the calls is given here.

N#C/C(=C/c1ccc(N2CCOCC2)o1)C(=O)Nc1ccccc1	RGS7-Gao 198.2[activator], RGS4-Gao reg 159.0[activator] | Avidin counter inactive | RGS8-Gao single inactive | RGS7-Gao single inactive | RGS16-Gao single inactive | RGS4-Gao confirm inactive | RGS19-Gao single inactive
Cc1[nH]cnc1CSCc1ccc(Cl)cc1	RGS16-Gao 192[activator], RGS8-Gao reg 147[activator] | RGS4-Gao HTS 134 | Avidin counter inactive | RGS8-Gao single inactive | RGS7-Gao single inactive | RGS16-Gao single inactive | RGS4-Gao confirm inactive | RGS19-Gao single inactive
COc1ccc(CCNC(=O)CN(C)S(=O)(=O)c2ccc(Br)s2)cc1OC	RGS16-Gao 241[activator] | RGS4-Gao HTS 103 | Avidin counter inactive | RGS8-Gao single inactive | RGS7-Gao single inactive | RGS16-Gao single inactive | RGS4-Gao confirm inactive | RGS19-Gao single inactive
O=C(NCc1ccco1)c1ccc2snnc2c1	RGS7-Gao 188[activator] | RGS4-Gao HTS 114 | Avidin counter inactive | RGS8-Gao single inactive | RGS7-Gao single inactive | RGS16-Gao single inactive | RGS4-Gao confirm inactive | RGS19-Gao single inactive
CC(=O)/C(=N/Nc1ccccc1Cl)Sc1nnc(C(O)c2ccccc2)n1-c1ccccc1 (configuration not stated)	none
COc1ccccc1N1CCN(C(=O)CSc2nc(N)cc(=O)[nH]2)CC1	RGS7-Gao 277.0[activator] | RGS4-Gao HTS 88.2 | Avidin counter inactive | RGS8-Gao single inactive | RGS7-Gao single inactive | RGS16-Gao single inactive | RGS4-Gao confirm inactive | RGS19-Gao single inactive
Nc1nc(SCC(=O)Nc2cc(C(F)(F)F)ccc2N2CCOCC2)n[nH]1	RGS7-Gao 24, RGS16-Gao 16, RGS8-Gao reg 18, RGS4-Gao reg 29 | Avidin counter inactive | RGS8-Gao single inactive | RGS7-Gao single inactive | RGS16-Gao single inactive | RGS4-Gao confirm inactive | RGS19-Gao single inactive
CC(C)N1CCN(Cc2coc3ccccc3c2=O)CC1CCO (configuration not stated)	none
CC(C)(C)n1cn[nH]c1=S	RGS7-Gao inconclusive (no result: ABCB1 inh, ABCG2 inh)
Cc1cc(F)ccc1NCc1cc2c(cc1[N+](=O)[O-])OCO2	RGS16-Gao -41.1 | RGS4-Gao HTS 84.2 | Avidin counter inactive | RGS8-Gao single inactive | RGS7-Gao single inactive | RGS16-Gao single inactive | RGS4-Gao confirm inactive | RGS19-Gao single inactive

Screens as filed in PubChem.
